The text below walks through data of ChEMBL document CHEMBL1141183, “Development of potent mu-opioid receptor ligands using unique tyrosine analogues of endomorphin-2” (J Med Chem, 2005).

Test [1] concerns the target Mu-type opioid receptor (Cavia porcellus, UniProt P97266). In words: In vitro inhibition of opioid receptor mu using isolated guinea pig ileum. The format is tissue-based. Put shortly:
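Myenteric plexus longitudinal muscle strips (2-3 cm) from small intestine of male Hartley guinea pigs, in organ bath with physiological salt buffer, pH 7.5, for μ-receptor agonism.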

The target in test [2] is Delta-type opioid receptor (Mus musculus, UniProt P32300). Description: In vitro inhibition of opioid receptor delta using mouse vas deferens. The format is tissue-based.
Chain of Delta-type opioid receptor (Mus musculus, UniProt P32300) (P32300 whole entry): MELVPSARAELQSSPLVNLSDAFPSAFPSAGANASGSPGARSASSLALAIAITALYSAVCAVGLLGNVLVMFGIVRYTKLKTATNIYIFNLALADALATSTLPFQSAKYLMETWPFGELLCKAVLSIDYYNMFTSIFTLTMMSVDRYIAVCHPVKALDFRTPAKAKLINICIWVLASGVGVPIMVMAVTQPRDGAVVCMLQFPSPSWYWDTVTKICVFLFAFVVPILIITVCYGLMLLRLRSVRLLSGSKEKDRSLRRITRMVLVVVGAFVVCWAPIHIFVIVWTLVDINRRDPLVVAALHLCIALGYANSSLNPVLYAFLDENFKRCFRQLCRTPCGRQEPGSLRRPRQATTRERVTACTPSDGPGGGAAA
For test [3], the target named is Delta-type opioid receptor (Rattus norvegicus, UniProt P33533). Description: Inhibition of [3H]DPDPE binding to delta-Opioid receptor. An outline of the steps:
(§1)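 Synaptosomal membranes preincubated to remove endogenous opioids, washed, stored at -80 °C with protease inhibitor. μ sites labelled with [3H]DAMGO, δ with [3H]DPDPE; nonspecific binding set by 2 µM unlabelled peptide. Filtration on polyethylenimine-soaked GF/C filters, scintillation counting. Five to seven peptide doses in duplicate, several preparations. Ki by Cheng-Prusoff.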

For test [4], the target named is Mu-type opioid receptor (Rattus norvegicus, UniProt P33535). In words: Inhibition of [3H]DAMGO binding to mu-Opioid receptor. An outline of the steps:
as §1

In test [5] the target is Opioid receptors; mu & delta (Rattus norvegicus) (UniProt P33533+P33535). In words: Relative binding to delta and mu Opioid receptors (ratio of Ki). The test is classed as protein assay.
Chain of Opioid receptors; mu & delta (Rattus norvegicus) (P33533 whole entry, looked up): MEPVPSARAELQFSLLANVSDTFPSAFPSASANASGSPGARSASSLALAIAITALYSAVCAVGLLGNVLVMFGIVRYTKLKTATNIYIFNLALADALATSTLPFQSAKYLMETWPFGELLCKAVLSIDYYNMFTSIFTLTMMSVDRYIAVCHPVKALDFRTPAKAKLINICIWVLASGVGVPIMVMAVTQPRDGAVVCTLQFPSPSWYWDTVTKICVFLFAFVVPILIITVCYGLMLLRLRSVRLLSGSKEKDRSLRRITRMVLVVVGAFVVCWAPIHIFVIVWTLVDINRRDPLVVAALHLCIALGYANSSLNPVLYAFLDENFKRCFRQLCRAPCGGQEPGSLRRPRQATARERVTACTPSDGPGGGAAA
Chain of Opioid receptors; mu & delta (Rattus norvegicus) (P33535 whole entry, looked up): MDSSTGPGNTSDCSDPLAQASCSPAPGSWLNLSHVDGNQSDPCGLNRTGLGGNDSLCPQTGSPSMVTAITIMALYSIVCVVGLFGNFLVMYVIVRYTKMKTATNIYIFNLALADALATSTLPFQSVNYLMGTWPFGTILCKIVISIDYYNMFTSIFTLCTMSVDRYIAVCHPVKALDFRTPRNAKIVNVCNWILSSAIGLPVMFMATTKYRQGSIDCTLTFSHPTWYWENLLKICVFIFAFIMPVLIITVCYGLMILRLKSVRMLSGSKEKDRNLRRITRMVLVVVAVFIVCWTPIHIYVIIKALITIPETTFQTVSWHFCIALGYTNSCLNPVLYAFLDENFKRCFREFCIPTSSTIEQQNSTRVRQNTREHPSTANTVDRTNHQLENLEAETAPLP
The species entered for test [6] is Mus musculus. Description: Inhibition of electrically evoked contraction in mice by tail flick method; nd=None detected. The test is classed as functional, organism-based. On the technique in general: In hot-plate and tail-flick tests a longer latency is read as antinociception.

Activity calls are given as the source filed them. The rule behind the calls is not given here. Bounds are passed on as bounds.

Chain of Mu-type opioid receptor (Cavia porcellus, UniProt P97266) (P97266 whole entry): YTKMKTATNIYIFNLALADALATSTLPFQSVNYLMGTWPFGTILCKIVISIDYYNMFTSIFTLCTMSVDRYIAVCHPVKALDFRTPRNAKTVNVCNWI
Chain of Mu-type opioid receptor (Rattus norvegicus, UniProt P33535) (P33535 whole entry): as the sequence (P33535 whole entry, looked up) above
Chain of Delta-type opioid receptor (Rattus norvegicus, UniProt P33533) (P33533 whole entry): as the sequence (P33533 whole entry, looked up) above

As to `Cc1cc(O)ccc1C[C@H](N)C(=O)N1CCC[C@H]1C(=O)N[C@@H](Cc1ccccc1)C(=O)N[C@@H](Cc1ccccc1)C(N)=O`, the concentration for half-maximal inhibition (IC50) is 0.924 nM in test [1] and 28.7 nM in test [2]. Further, the values for the Ki in test [3] and in test [4] were 529 nM and 0.132 nM, respectively. The Ratio in test [5] was found to be 4000.
For `CCc1cc(O)cc(CC)c1C[C@H](N)C(=O)N1CCC[C@H]1C(=O)N[C@@H](Cc1ccccc1)C(=O)N[C@@H](Cc1ccccc1)C(N)=O`, in that order: 0.903 nM, 47.1 nM, 69.7 nM, 0.084 nM and 830.
On the same counts, the results for `CCc1cc(O)cc(C)c1C[C@H](N)C(=O)N1CCC[C@H]1C(=O)N[C@@H](Cc1ccccc1)C(=O)N[C@@H](Cc1ccccc1)C(N)=O` are 0.623 nM, 1.08 nM, 55.7 nM, 0.063 nM and 884.
For `Cc1cc(O)c(C)c(C)c1C[C@H](N)C(=O)N1CCC[C@H]1C(=O)N[C@@H](Cc1ccccc1)C(=O)N[C@@H](Cc1ccccc1)C(N)=O`, in that order: 2.31 nM, 46.4 nM, 593 nM, 0.111 nM and 5350.
Turning to `CC(C)c1cc(O)cc(C(C)C)c1C[C@H](N)C(=O)N1CCC[C@H]1C(=O)N[C@@H](Cc1ccccc1)C(=O)N[C@@H](Cc1ccccc1)C(N)=O`, the values for the IC50 in test [1] and in test [2] were 299 nM and greater than 10000 nM, respectively. The inhibition constant (Ki) amounted to 105 nM in test [3] and 2.29 nM in test [4]. The inhibition result in test [6] is “inactive”. For the same molecule, in test [5], the Ratio worked out at 46.
For the molecule `Cc1cc(O)cc(C(C)C)c1C[C@H](N)C(=O)N1CCC[C@H]1C(=O)N[C@@H](Cc1ccccc1)C(=O)N[C@@H](Cc1ccccc1)C(N)=O`, the IC50 in test [1] came out at 10.6 nM; in test [2], 601 nM. Further, the inhibition constant (Ki) worked out at 190 nM in test [3] and 0.15 nM in test [4]. The Ratio in test [5] was determined as 1270.

One may read the IC50 as the midpoint of a concentration-inhibition curve. Read a low IC50 as greater potency. The term Ki denotes the equilibrium dissociation constant of an inhibitor or competing ligand from its target. Low readings indicate higher affinity, high ones lower affinity.
